Experimental data taken from ChEMBL document CHEMBL1287657, “Synthesis and biological activities of new furo[3,4-b]carbazoles: potential topoisomerase II inhibitors” (Eur J Med Chem, 2010).
Active and inactive are the calls of the source. The calls are words filed in the database; no cut-off is given here.

Assays:
[1] = biological target: DNA topoisomerase 2-alpha (Homo sapiens) (UniProt P11388); experiment: Inhibition of human topoisomerase 2-mediated relaxation of supercoiled PUC19 DNA at 20 to 50 uM uM after 20 mins using ethidium bromide staining by agarose gel electrophoresis
Sequence of DNA topoisomerase 2-alpha (Homo sapiens) (P11388 whole entry): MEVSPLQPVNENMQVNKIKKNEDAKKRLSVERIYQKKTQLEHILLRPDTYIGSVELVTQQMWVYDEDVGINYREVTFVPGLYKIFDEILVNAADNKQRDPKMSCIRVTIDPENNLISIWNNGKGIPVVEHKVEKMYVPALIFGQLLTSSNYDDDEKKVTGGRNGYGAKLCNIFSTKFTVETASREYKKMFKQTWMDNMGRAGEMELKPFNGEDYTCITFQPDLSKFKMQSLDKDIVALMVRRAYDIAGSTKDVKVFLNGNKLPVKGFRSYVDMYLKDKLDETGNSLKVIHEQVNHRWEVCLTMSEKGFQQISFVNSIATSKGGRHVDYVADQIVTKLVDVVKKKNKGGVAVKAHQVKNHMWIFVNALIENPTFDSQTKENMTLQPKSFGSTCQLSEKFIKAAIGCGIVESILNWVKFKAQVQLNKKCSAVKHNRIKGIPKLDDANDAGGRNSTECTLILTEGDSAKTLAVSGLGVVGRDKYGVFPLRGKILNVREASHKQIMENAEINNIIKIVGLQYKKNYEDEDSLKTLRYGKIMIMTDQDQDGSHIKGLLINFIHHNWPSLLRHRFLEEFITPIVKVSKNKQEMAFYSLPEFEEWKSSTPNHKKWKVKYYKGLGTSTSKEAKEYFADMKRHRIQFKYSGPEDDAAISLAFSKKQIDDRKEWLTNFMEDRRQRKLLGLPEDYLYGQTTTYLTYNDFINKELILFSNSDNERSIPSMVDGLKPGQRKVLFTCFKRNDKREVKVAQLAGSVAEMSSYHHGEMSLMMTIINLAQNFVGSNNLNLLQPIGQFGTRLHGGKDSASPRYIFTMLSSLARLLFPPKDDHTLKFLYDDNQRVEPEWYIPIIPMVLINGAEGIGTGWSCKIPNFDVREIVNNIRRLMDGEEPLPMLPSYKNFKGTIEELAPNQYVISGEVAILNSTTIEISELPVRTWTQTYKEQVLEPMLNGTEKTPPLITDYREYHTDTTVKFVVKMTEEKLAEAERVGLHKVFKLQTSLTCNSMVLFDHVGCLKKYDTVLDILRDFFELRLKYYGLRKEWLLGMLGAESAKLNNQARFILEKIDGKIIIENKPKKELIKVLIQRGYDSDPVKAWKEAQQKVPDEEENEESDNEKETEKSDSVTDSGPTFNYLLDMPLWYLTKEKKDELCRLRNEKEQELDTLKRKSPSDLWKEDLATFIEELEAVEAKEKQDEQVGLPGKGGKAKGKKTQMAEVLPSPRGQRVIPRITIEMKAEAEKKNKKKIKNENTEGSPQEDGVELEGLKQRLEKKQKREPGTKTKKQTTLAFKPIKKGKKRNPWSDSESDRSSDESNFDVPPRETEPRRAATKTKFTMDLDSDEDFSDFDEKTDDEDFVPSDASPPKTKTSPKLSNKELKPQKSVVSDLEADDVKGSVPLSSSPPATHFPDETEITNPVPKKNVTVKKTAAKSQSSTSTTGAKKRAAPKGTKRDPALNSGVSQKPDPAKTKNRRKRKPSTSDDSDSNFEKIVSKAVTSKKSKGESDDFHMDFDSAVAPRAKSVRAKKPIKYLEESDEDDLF
In short: (§1)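 Native supercoiled pUC19 plasmid (350 ng) incubated with 4 units human topoisomerase II, with or without compound at several concentrations; etoposide run as reference. Relaxation/cleavage products separated by gel electrophoresis and scored for supercoiled, relaxed and broken DNA forms.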

Calf thymus DNA = experiment: Binding affinity to calf thymus DNA assessed as change in melting temperature; format: nucleic-acid assay; settings: Bos taurus
[2] = Cytotoxicity against human HL60/MX2 cells; format: functional, cell-based
[3] = biological target: DNA topoisomerase 2-alpha (Homo sapiens) (UniProt P11388); experiment: Inhibition of human topoisomerase 2-mediated relaxation of supercoiled PUC19 DNA at 1 to 100 uM uM after 20 mins using ethidium bromide staining by agarose gel electrophoresis; in short: as §1
HL-60 = experiment: Cytotoxicity against human HL60 cells; format: functional, cell-based

COc1ccc(-c2c3c(cc4c2[nH]c2ccccc24)COC3=O)cc1OC
inhibition [1]: inactive | Activity (Calf thymus DNA): inactive

COc1cc(-c2c3c(cc4c2[nH]c2ccccc24)COC3=O)cc(O)c1O
IC50 [2]: 170 nM | inhibition [3]: Active | inhibition [1]: Active | IC50 (HL-60): 150 nM | Activity (Calf thymus DNA): inactive

O=C1OCc2cc3c([nH]c4ccccc43)c(-c3ccc4c(c3)OCO4)c21
inhibition [1]: inactive

COc1ccc(-c2c3c(cc4c2[nH]c2ccccc24)COC3=O)cc1
inhibition [1]: inactive

COc1cc([C@@H]2c3cc4c(cc3[C@@H](O[C@@H]3O[C@@H]5CO[C@@H](C)O[C@H]5[C@H](O)[C@H]3O)[C@H]3COC(=O)[C@H]23)OCO4)cc(OC)c1O
inhibition [1]: Active

COc1cc(OC)cc(-c2c3c(cc4c2[nH]c2ccccc24)COC3=O)c1
inhibition [1]: inactive

COc1cc(-c2c3c(cc4c2[nH]c2ccccc24)COC3=O)cc(OC)c1OC
inhibition [1]: inactive
